# According to ChEMBL document CHEMBL4196105, “Discovery of β-Arrestin Biased Ligands of 5-HT7R” (J Med Chem, 2018):
# Calls of active or inactive are those of the source. The rule behind the calls is not given here.
# Assays:
# [1] = target: T1, 5-hydroxytryptamine receptor 7 (Homo sapiens, UniProt P34969); test: Displacement of [3H]LSD from human 5-HT7 receptor expressed in HEK cell membranes after 1.5 hrs by microbeta scintillation counting method
# [2] = target: T1, 5-hydroxytryptamine receptor 7; test: Displacement of [3H]LSD from human 5-HT7 receptor expressed in HEK cell membranes at 10 uM after 1.5 hrs by microbeta scintillation counting method
# In short: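 [3H]LSD binding to recombinant 5-HT7R membranes in Tris-HCl/MgCl2/EDTA buffer, pH 7.4, 1.5 h at room temperature, filtration and scintillation counting. Percent inhibition at a single 10 μM test concentration.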
# [3] = target: T2, 5-hydroxytryptamine receptor 1A (Homo sapiens, UniProt P08908); test: Displacement of [3H]LSD from human 5-HT1A receptor expressed in HEK cell membranes after 1.5 hrs by microbeta scintillation counting method
# T2 sequence (P08908 whole entry): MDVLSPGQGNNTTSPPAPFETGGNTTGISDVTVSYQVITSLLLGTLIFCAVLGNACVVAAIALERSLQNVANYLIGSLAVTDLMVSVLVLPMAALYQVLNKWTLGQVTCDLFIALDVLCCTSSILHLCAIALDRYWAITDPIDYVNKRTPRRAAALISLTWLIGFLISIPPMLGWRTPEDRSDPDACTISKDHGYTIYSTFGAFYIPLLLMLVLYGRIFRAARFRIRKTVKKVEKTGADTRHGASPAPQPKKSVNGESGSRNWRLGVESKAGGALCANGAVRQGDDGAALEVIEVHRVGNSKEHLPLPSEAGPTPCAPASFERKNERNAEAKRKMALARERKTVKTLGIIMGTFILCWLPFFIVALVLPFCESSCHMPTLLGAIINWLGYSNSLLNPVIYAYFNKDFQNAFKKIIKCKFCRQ
# In short: (§1)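 Radioligand binding performed by the NIMH Psychoactive Drug Screening Program. Crude membranes from cells expressing recombinant receptor, with [3H]LSD, in 50 mM Tris-HCl, 10 mM MgCl2, 1 mM EDTA, pH 7.4. Eleven test concentrations. Incubated 1.5 h at room temperature, protected from light. Filtered onto PEI-soaked GF/B filters, then scintillation counting. IC50 converted to Ki; at least three experiments in triplicate.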
# [4] = target: 5-hydroxytryptamine receptor 1B (Homo sapiens, UniProt P28222); test: Displacement of [3H]LSD from human 5-HT1B receptor expressed in HEK cell membranes after 1.5 hrs by microbeta scintillation counting method; in short: as §1
# 5-hydroxytryptamine receptor 1B, sequence (P28222 whole entry): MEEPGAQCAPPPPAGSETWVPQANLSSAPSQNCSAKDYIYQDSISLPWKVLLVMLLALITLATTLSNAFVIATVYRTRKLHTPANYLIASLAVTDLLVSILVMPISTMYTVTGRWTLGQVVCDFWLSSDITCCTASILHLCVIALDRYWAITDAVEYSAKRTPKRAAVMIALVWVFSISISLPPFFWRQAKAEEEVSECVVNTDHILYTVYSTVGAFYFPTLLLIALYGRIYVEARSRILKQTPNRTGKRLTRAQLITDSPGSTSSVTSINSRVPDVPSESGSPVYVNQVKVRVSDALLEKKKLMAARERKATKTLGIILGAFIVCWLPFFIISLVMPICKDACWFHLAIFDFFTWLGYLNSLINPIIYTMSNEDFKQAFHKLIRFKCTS
# [5] = target: 5-hydroxytryptamine receptor 1D (Homo sapiens, UniProt P28221); test: Displacement of [3H]LSD from human 5-HT1D receptor expressed in HEK cell membranes after 1.5 hrs by microbeta scintillation counting method; in short: as §1
# 5-hydroxytryptamine receptor 1D, sequence (P28221 whole entry): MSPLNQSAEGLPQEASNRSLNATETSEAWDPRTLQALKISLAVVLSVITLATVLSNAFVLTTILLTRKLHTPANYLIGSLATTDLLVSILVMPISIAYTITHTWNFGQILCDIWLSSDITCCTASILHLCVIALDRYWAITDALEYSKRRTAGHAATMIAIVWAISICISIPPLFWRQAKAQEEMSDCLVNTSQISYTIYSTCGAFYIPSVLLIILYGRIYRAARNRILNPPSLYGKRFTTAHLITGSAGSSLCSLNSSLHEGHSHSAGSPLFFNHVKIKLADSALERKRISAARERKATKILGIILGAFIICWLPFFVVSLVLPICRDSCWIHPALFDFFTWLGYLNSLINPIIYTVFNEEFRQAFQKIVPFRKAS
# [6] = target: 5-hydroxytryptamine receptor 1E (Homo sapiens, UniProt P28566); test: Displacement of [3H]LSD from human 5-HT1E receptor expressed in HEK cell membranes after 1.5 hrs by microbeta scintillation counting method; in short: as §1
# 5-hydroxytryptamine receptor 1E, sequence (P28566 whole entry): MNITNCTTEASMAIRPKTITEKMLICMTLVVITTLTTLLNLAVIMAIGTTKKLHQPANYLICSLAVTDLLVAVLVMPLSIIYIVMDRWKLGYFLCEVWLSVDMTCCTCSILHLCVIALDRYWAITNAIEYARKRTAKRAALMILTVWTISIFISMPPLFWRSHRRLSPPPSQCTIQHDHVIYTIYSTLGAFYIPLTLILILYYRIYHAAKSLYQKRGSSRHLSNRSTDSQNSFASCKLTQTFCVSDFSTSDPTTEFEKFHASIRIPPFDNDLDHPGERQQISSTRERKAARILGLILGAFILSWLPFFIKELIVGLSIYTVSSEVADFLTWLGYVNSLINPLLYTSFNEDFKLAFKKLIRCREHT
# [7] = target: 5-hydroxytryptamine receptor 2A (Homo sapiens, UniProt P28223); test: Displacement of [3H]LSD from human 5-HT2A receptor expressed in HEK cell membranes after 1.5 hrs by microbeta scintillation counting method; in short: as §1
# 5-hydroxytryptamine receptor 2A, sequence (P28223 whole entry): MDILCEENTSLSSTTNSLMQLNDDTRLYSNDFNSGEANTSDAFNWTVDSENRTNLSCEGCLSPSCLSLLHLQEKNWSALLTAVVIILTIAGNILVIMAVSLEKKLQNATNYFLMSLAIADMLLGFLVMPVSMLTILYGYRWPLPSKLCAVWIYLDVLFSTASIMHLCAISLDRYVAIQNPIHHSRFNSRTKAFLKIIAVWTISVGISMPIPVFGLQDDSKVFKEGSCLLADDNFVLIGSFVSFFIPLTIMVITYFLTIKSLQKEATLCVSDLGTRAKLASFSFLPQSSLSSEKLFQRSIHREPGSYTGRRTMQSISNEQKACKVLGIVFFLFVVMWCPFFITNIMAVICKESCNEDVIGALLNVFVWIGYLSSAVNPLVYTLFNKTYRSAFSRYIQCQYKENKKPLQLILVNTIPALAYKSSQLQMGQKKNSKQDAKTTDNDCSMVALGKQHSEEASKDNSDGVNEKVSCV
# [8] = target: 5-hydroxytryptamine receptor 2B (Homo sapiens, UniProt P41595); test: Displacement of [3H]LSD from human 5-HT2B receptor expressed in HEK cell membranes after 1.5 hrs by microbeta scintillation counting method
# 5-hydroxytryptamine receptor 2B, sequence (P41595 whole entry): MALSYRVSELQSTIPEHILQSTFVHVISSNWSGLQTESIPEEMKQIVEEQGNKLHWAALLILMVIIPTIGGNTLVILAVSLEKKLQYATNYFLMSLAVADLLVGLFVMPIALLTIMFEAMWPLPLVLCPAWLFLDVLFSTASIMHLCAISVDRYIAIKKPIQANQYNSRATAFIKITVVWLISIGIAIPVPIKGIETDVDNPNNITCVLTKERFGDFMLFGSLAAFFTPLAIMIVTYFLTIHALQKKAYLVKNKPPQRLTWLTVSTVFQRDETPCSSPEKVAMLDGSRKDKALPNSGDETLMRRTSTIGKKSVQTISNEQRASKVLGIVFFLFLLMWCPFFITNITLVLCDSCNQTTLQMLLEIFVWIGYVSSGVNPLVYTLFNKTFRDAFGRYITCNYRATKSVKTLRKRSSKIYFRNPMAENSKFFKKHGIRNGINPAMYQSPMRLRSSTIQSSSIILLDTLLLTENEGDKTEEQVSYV
# [9] = target: T3, 5-hydroxytryptamine receptor 2C (Homo sapiens, UniProt P28335); test: Displacement of [3H]LSD from human 5-HT2C receptor expressed in HEK cell membranes after 1.5 hrs by microbeta scintillation counting method; in short: as §1
# T3 sequence (P28335 whole entry): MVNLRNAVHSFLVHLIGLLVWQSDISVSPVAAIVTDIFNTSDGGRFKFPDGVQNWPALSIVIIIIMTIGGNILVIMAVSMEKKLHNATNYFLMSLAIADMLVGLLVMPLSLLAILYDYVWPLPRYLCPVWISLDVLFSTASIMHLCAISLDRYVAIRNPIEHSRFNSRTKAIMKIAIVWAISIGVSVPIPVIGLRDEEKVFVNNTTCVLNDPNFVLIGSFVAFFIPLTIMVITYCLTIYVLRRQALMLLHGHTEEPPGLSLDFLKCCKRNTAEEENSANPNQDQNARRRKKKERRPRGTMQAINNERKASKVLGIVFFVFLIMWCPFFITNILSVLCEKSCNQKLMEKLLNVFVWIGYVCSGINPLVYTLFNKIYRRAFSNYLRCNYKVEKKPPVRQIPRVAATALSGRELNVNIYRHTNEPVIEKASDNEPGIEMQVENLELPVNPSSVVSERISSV
# [10] = target: T4, 5-hydroxytryptamine receptor 3A (Homo sapiens, UniProt P46098); test: Displacement of [3H]LSD from human 5-HT3 receptor expressed in HEK cell membranes after 1.5 hrs by microbeta scintillation counting method; in short: as §1
# T4 sequence (P46098 whole entry): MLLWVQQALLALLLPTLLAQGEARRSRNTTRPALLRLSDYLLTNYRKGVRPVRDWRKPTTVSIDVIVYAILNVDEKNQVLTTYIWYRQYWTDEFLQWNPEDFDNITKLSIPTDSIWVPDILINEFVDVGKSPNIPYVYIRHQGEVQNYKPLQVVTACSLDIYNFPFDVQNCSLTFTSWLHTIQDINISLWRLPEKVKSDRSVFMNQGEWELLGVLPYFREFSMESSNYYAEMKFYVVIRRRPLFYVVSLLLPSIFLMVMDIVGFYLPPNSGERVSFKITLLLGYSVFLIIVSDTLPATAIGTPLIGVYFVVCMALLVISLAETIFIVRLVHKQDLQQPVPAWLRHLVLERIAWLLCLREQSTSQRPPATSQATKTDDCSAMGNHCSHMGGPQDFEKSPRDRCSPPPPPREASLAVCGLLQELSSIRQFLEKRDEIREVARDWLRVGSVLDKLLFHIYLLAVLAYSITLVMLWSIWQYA
# [11] = target: 5-hydroxytryptamine receptor 4 (Homo sapiens, UniProt Q13639); test: Displacement of [3H]LSD from human 5-HT4 receptor expressed in HEK cell membranes after 1.5 hrs by microbeta scintillation counting method; in short: as §1
# 5-hydroxytryptamine receptor 4, sequence (Q13639 whole entry): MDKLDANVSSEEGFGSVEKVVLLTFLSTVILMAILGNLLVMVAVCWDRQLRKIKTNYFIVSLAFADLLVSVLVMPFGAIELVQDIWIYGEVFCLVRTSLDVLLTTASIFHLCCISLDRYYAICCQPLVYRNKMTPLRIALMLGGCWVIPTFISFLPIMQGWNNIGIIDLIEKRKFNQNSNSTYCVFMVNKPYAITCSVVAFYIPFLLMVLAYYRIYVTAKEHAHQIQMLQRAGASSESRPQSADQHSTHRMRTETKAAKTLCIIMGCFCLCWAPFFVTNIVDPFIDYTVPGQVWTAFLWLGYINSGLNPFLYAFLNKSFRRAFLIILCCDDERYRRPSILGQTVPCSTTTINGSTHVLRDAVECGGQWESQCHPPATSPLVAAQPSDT
# [12] = target: 5-hydroxytryptamine receptor 5A (Homo sapiens, UniProt P47898); test: Displacement of [3H]LSD from human 5-HT5A receptor expressed in HEK cell membranes after 1.5 hrs by microbeta scintillation counting method; in short: as §1
# 5-hydroxytryptamine receptor 5A, sequence (P47898 whole entry): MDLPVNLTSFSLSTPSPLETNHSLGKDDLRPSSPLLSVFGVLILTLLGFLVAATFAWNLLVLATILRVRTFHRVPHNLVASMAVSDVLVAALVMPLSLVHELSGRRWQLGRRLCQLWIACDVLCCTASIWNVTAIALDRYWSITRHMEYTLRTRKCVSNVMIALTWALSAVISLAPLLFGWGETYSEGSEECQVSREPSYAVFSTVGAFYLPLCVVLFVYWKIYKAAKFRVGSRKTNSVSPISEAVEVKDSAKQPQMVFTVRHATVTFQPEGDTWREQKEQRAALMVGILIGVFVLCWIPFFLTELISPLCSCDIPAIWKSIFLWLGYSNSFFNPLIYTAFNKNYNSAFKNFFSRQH
# [13] = target: 5-hydroxytryptamine receptor 6 (Homo sapiens, UniProt P50406); test: Displacement of [3H]LSD from human 5-HT6 receptor expressed in HEK cell membranes after 1.5 hrs by microbeta scintillation counting method; in short: as §1
# 5-hydroxytryptamine receptor 6, sequence (P50406 whole entry): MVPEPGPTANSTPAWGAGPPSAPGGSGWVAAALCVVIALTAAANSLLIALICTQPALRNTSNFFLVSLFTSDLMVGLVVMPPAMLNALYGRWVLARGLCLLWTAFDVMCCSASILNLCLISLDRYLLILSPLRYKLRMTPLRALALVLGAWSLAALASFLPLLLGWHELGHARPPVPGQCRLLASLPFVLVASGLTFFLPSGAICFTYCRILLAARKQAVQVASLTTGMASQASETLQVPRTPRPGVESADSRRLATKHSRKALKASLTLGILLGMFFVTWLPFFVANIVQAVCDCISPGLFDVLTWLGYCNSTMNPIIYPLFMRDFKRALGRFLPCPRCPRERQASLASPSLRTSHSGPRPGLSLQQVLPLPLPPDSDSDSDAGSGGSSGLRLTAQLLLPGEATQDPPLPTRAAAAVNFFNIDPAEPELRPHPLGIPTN
# [14] = organism: Homo sapiens; test: Selectivity index, ratio of Ki for human 5-HT2A receptor to Ki for human 5-HT7 receptor
# In short: (§2)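 Selectivity index taken as Ki at the other 5-HT receptor subtype divided by Ki at 5-HT7R, each from [3H]LSD membrane binding run by the NIMH PDSP. Ki values are means of at least three experiments in triplicate.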
# [15] = organism: Homo sapiens; test: Selectivity index, ratio of Ki for human 5-HT2B receptor to Ki for human 5-HT7 receptor; in short: as §2
# [16] = organism: Homo sapiens; test: Selectivity index, ratio of Ki for human 5-HT2C receptor to Ki for human 5-HT7 receptor; in short: as §2
# [17] = organism: Homo sapiens; test: Selectivity index, ratio of Ki for human 5-HT3 receptor to Ki for human 5-HT7 receptor; in short: as §2
# [18] = organism: Homo sapiens; test: Selectivity index, ratio of Ki for human 5-HT6 receptor to Ki for human 5-HT7 receptor; in short: as §2
# [19] = target: T1, 5-hydroxytryptamine receptor 7; test: Inverse agonist activity at human 5-HT7 receptor expressed in HEK293 cells assessed as decrease in Gs protein-mediated cAMP accumulation by luminescence-based assay; assay type: functional, cell-based
# In short: (§3)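 HEK293 cells transiently transfected by calcium phosphate with human 5-HT7R and GloSensor-22F cAMP biosensor. After 5-6 h recovery, loaded with GloSensor reagent in HBSS/20 mM HEPES, pH 7.4. Test compounds at 0.01 nM-100 μM final; antagonist mode uses 5-HT stimulation. Luminescence read. Data normalised to 5-HT or SB269970 (100%) and vehicle (0%). Three experiments, at least triplicate.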
# [20] = target: T1, 5-hydroxytryptamine receptor 7; test: Antagonist activity at human 5-HT7 receptor expressed in HEK293 cells assessed as inhibition of Gs protein-mediated cAMP accumulation by luminescence-based assay relative to SB269970; assay type: functional, cell-based; in short: as §3
# [21] = target: T1, 5-hydroxytryptamine receptor 7; test: Agonist activity at tTA containing TCS cleavage site-fused 5-HT7 receptor (unknown origin) expressed in tTA-dependent luciferase reporter/TEV-fused beta-arrestin2 expressing HTLA cells assessed as induction of beta-arrestin2 recruitment after 22 hrs by Tango assay relative to 5-HT; assay type: functional, cell-based
# In short: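 HTLA cells (HEK293 stably expressing tTA-dependent luciferase reporter and β-arrestin2-TEV) transiently transfected with 5-HT7R-TCS-tTA. Plated in 1% dialysed FBS medium for 6 h, then given test compounds at 0.01 nM-100 μM final, about 22 h. Antagonist mode adds 1 μM 5-HT. BrightGlo luminescence read. Normalised to 5-HT (100%) and vehicle (0%). Three experiments, at least triplicate.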
# [22] = target: T1, 5-hydroxytryptamine receptor 7; test: Antagonist activity at tTA containing TCS cleavage site-fused 5-HT7 receptor (unknown origin) expressed in tTA-dependent luciferase reporter/TEV-fused beta-arrestin2 expressing HTLA cells assessed as inhibition of 5-HT-induced beta-arrestin2 recruitment after 22 hrs by Tango assay; assay type: functional, cell-based
# [23] = target: T1, 5-hydroxytryptamine receptor 7
# [24] = target: T1, 5-hydroxytryptamine receptor 7; remark: listed apart in the source
# [25] = organism: Homo sapiens; test: Selectivity index, ratio of Ki for human 5-HT5A receptor to Ki for human 5-HT7 receptor; in short: as §2
# [26] = test system: Mus musculus; test: Sleep promoting activity in C57B1/6J mouse assessed as decrease in total rapid eye movement sleep time at 30 mg/kg, ip measured over 8 hrs by electroencephalogram method; assay type: functional; design: scale not given: the % may be the effect or the level left
# In short: (§4)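 Adult male C57Bl/6J mice, 10 weeks old, with parietal EEG screw electrodes implanted under ketamine. EEG and EMG recorded for 8 h from 9 AM, starting one day before dosing as baseline. On test day, 30 mg/kg i.p. at the start of the light phase, with EEG/EMG recorded for 8 h and scored in 2-h bins. n = 6-9 per group; mean ± SEM versus vehicle.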
# [27] = test system: Mus musculus; test: Sleep promoting activity in C57B1/6J mouse assessed as duration of total non-rapid eye movement sleep time at 30 mg/kg, ip measured over 8 hrs by electroencephalogram method (reference value: 252 +/- 22.7 mins); assay type: functional; in short: as §4
# [28] = organism: Homo sapiens; test: Selectivity index, ratio of Ki for human 5-HT1D receptor to Ki for human 5-HT7 receptor; in short: as §2
# [29] = organism: Homo sapiens; test: Selectivity index, ratio of Ki for human 5-HT1E receptor to Ki for human 5-HT7 receptor; in short: as §2
# T1 sequence (P34969 whole entry): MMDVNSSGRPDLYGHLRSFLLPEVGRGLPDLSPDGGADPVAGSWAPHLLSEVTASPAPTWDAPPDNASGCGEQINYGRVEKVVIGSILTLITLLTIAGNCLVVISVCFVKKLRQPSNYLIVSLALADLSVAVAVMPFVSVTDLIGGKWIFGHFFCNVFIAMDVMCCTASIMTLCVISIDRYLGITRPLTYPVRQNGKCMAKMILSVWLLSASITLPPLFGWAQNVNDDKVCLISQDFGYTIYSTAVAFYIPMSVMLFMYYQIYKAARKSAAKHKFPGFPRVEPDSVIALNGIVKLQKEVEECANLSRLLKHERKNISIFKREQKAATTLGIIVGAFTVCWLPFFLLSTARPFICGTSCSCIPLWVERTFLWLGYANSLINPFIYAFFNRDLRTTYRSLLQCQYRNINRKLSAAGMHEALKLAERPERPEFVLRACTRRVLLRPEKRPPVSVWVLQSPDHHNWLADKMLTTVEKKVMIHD
smiles,measurement,setting,value
Cc1ccccc1-c1noc2c1CCNCC2,Ki,[1],> 10 µM
same,inhibition,[2],< 50%
Clc1ccc(-c2noc3c2CCNCC3)cc1,Ki,[3],> 10 µM
same,Ki,[4],> 10 µM
same,Ki,[5],> 10 µM
same,Ki,[6],> 10 µM
same,Ki,[7],0.399 µM
same,Ki,[8],0.247 µM
same,Ki,[9],1.1 µM
same,Ki,[10],0.303 µM
same,Ki,[11],> 10 µM
same,Ki,[12],> 10 µM
same,Ki,[13],0.36 µM
same,Ratio Ki,[14],5.7
same,Ratio Ki,[15],3.5
same,Ratio Ki,[16],15.7
same,Ratio Ki,[17],4.3
same,Ratio Ki,[18],5.1
same,Activity,[19],Active
same,Imax,[20],94.9%
same,Emax,[21],47.1%
same,inhibition,[22],inactive
same,IC50,[23],3.97 µM
same,EC50,[24],0.113 µM
Fc1ccc(-c2noc3c2CCNCC3)cc1,Ki,[3],> 10 µM
same,Ki,[4],> 10 µM
same,Ki,[5],> 10 µM
same,Ki,[6],> 10 µM
same,Ki,[7],0.471 µM
same,Ki,[8],0.505 µM
same,Ki,[9],0.785 µM
same,Ki,[10],0.703 µM
same,Ki,[11],> 10 µM
same,Ki,[12],1.23 µM
same,Ki,[13],> 10 µM
same,Ratio Ki,[14],8.9
same,Ratio Ki,[15],9.5
same,Ratio Ki,[16],14.8
same,Ratio Ki,[17],13.3
same,Ratio Ki,[25],23.2
same,Activity,[19],Active
same,Imax,[20],98%
same,Emax,[21],38.2%
same,inhibition,[22],inactive
same,IC50,[23],2.46 µM
same,EC50,[24],0.135 µM
CC1CCN(CC[C@H]2CCCN2S(=O)(=O)c2cccc(O)c2)CC1,Activity,[26],37.1%
same,Activity,[19],Active
same,Emax,[21],< 20%
same,Time,[27],252 min
Cc1ccc(-c2n[nH]c3c2CCNCC3)cc1,Ki,[3],> 10 µM
same,Ki,[4],> 10 µM
same,Ki,[5],0.165 µM
same,Ki,[6],0.89 µM
same,Ki,[7],0.159 µM
same,Ki,[8],0.106 µM
same,Ki,[9],0.296 µM
same,Ki,[10],> 10 µM
same,Ki,[11],> 10 µM
same,Ki,[12],> 10 µM
same,Ki,[13],0.109 µM
same,Ratio Ki,[28],3.5
same,Ratio Ki,[29],18.9
same,Ratio Ki,[14],3.4
same,Ratio Ki,[15],2.3
same,Ratio Ki,[16],6.3
same,Ratio Ki,[18],2.3
same,Activity,[19],Active
same,Imax,[20],97.4%
same,Emax,[21],50.9%
same,inhibition,[22],inactive
same,IC50,[23],2.56 µM
same,EC50,[24],0.165 µM
